Key:
[1] = Inotropic activity at L type calcium channel in guinea pig left atrium assessed as decrease in tension; format: tissue-based; settings: Cavia porcellus, Cardiac atrium
In short: (§1)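 Guinea-pig atria: left atrium driven at 1 Hz for inotropy, spontaneously beating right atrium for chronotropy. Increasing cumulative doses, readout is percent decrease. EC50 (inotropic) and EC30 (chronotropic) by Litchfield–Wilcoxon probit analysis on log concentration–response curves, n = 6–7. Not calculated when the maximum effect was below 50%.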

[2] = Activity at L type calcium channel in K+ depolarized guinea pig longitudinal smooth muscle assessed as inhibition of calcium induced contraction; parameters: species or system Cavia porcellus
Cavia porcellus [3] = species on record: Cavia porcellus; experiment: Inotropic activity at L type calcium channel in guinea pig left atrium assessed as decrease in tension at 5 uM relative to control; format: tissue-based; parameters: scale not given: the % may be the effect or the level left; settings: Cardiac atrium
Cavia porcellus [4] = species on record: Cavia porcellus; experiment: Chronotropic activity at L type calcium channel in guinea pig right atrium assessed as decrease in spontaneous beating at 10 uM relative to control; format: tissue-based; parameters: scale not given: the % may be the effect or the level left; settings: Cardiac atrium
Cavia porcellus [5] = species on record: Cavia porcellus; experiment: Chronotropic activity at L type calcium channel in guinea pig right atrium assessed as decrease in spontaneous beating; format: tissue-based; settings: Cardiac atrium; in short: as §1
Cavia porcellus [6] = species on record: Cavia porcellus; experiment: Activity at L type calcium channel in K+ depolarized guinea pig longitudinal smooth muscle assessed as inhibition of calcium induced contraction at 10 uM; parameters: scale not given: the % may be the effect or the level left
Cavia porcellus [7] = species on record: Cavia porcellus; experiment: Activity at L type calcium channel in K+ depolarized guinea pig aortic strip assessed as inhibition of calcium induced contraction at 50 uM; format: tissue-based; parameters: scale not given: the % may be the effect or the level left; settings: Aorta
In short: (§2)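 Guinea-pig aortic strips depolarized with 80 mM K+. Drugs added cumulatively. Readout is percent inhibition of calcium-induced contraction, n = 5–6. Control versus treated values tested at each concentration by Student's t-test, P < 0.05.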

Cavia porcellus [8] = species on record: Cavia porcellus; experiment: Activity at L type calcium channel in K+ depolarized guinea pig aortic strip assessed as inhibition of calcium induced contraction at 100 uM; format: tissue-based; parameters: scale not given: the % may be the effect or the level left; settings: Aorta; in short: as §2
Cavia porcellus [9] = species on record: Cavia porcellus; experiment: Inotropic activity at L type calcium channel in guinea pig left atrium assessed as decrease in tension at 100 uM relative to control; format: tissue-based; parameters: scale not given: the % may be the effect or the level left; settings: Cardiac atrium
Cavia porcellus [10] = species on record: Cavia porcellus; experiment: Chronotropic activity at L type calcium channel in guinea pig right atrium assessed as decrease in spontaneous beating at 100 uM relative to control; format: tissue-based; parameters: scale not given: the % may be the effect or the level left; settings: Cardiac atrium
Cavia porcellus [11] = species on record: Cavia porcellus; experiment: Inotropic activity at L type calcium channel in guinea pig left atrium assessed as decrease in tension at 0.5 uM relative to control; format: tissue-based; parameters: scale not given: the % may be the effect or the level left; settings: Cardiac atrium
Cavia porcellus [12] = species on record: Cavia porcellus; experiment: Chronotropic activity at L type calcium channel in guinea pig right atrium assessed as decrease in spontaneous beating at 50 uM relative to control; format: tissue-based; parameters: scale not given: the % may be the effect or the level left; settings: Cardiac atrium
Cavia porcellus [13] = species on record: Cavia porcellus; experiment: Activity at L type calcium channel in K+ depolarized guinea pig aortic strip assessed as inhibition of calcium induced contraction at 5 uM; format: tissue-based; parameters: scale not given: the % may be the effect or the level left; settings: Aorta; in short: as §2
Cavia porcellus [14] = species on record: Cavia porcellus; experiment: Activity at L type calcium channel in K+ depolarized guinea pig longitudinal smooth muscle assessed as inhibition of calcium induced contraction at 0.5 uM; parameters: scale not given: the % may be the effect or the level left
[15] = Displacement of (+)-[5-methyl-3H][…] from L type calcium channel Cav1.2a in rabbit expressed in HEK293 cells; format: cell-based, Oryctolagus cuniculus
In short: (§3)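 Intact HEK-293 cells transfected with rabbit Cav1.2a (α1C-a) or Cav1.2b (α1C-b) plasmid, labelled with (+)-[5-methyl-3H]PN200-110. Nonspecific binding about 10–20% of total. IC50 is mean ± S.E.M. of three independent experiments.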

[16] = Displacement of (+)-[5-methyl-3H][…] from L type calcium channel Cav1.2b in rabbit expressed in HEK293 cells; format: cell-based, Oryctolagus cuniculus; in short: as §3
Cavia porcellus [17] = species on record: Cavia porcellus; experiment: Chronotropic activity at L type calcium channel in guinea pig right atrium assessed as decrease in spontaneous beating at 5 uM relative to control; format: tissue-based; parameters: scale not given: the % may be the effect or the level left; settings: Cardiac atrium
[18] = Displacement of (+)-[5-methyl-3H][…] from L type calcium channel in guinea pig heart ventricles; parameters: species or system Cavia porcellus
In short: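 Guinea-pig ventricular membranes incubated with 0.5 nM (+)-[5-methyl-3H]PN200-110 and test compounds at 0.1–50 µM in a competitive radioligand assay. Ki and IC50 reported as mean ± S.E.M. Student's t-test, significance P < 0.001.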

Cavia porcellus [19] = species on record: Cavia porcellus; experiment: Activity at L type calcium channel in K+ depolarized guinea pig longitudinal smooth muscle assessed as inhibition of calcium induced contraction at 1 uM; parameters: scale not given: the % may be the effect or the level left
Cavia porcellus [20] = species on record: Cavia porcellus; experiment: Inotropic activity at L type calcium channel in guinea pig left atrium assessed as decrease in tension at 1 uM relative to control; format: tissue-based; parameters: scale not given: the % may be the effect or the level left; settings: Cardiac atrium
Cavia porcellus [21] = species on record: Cavia porcellus; experiment: Inotropic activity at L type calcium channel in guinea pig left atrium assessed as decrease in tension at 50 uM relative to control; format: tissue-based; parameters: scale not given: the % may be the effect or the level left; settings: Cardiac atrium
Cavia porcellus [22] = species on record: Cavia porcellus; experiment: Activity at L type calcium channel in K+ depolarized guinea pig aortic strip assessed as inhibition of calcium induced contraction at 10 uM; format: tissue-based; parameters: scale not given: the % may be the effect or the level left; settings: Aorta; in short: as §2
Cavia porcellus [23] = species on record: Cavia porcellus; experiment: Inotropic activity at L type calcium channel in guinea pig left atrium assessed as decrease in tension at 10 uM relative to control; format: tissue-based; parameters: scale not given: the % may be the effect or the level left; settings: Cardiac atrium

Row | EC50 [1] [nM] | Structure (SMILES) | Activity (Cavia porcellus [4]) [%] | EC30 (Cavia porcellus [5]) [nM] | Activity (Cavia porcellus [7]) [%] | Activity (Cavia porcellus [8]) [%] | Activity (Cavia porcellus [21]) [%] | also measured
1 | 54 | COC(=O)C1=C(C)NC(C)=C(C(=O)OC)C1c1c(-c2cc(OC)c([N+](=O)[O-])cc2OC)nc2sccn12 | 67 | 3970 | 35 | – | – | IC50 [2]: 2560 nM; Activity (Cavia porcellus [3]): 54%; Activity (Cavia porcellus [6]): 97%
2 | 1970 | COC(=O)C1=C(C)NC(C)=C(C(=O)OC)C1c1c(-c2ccccc2OC)nc2sccn12 | – | 1990 | – | 28 | – | Activity (Cavia porcellus [9]): 54%; Activity (Cavia porcellus [10]): 95%
3 | – | COC(=O)C1=C(C)NC(C)=C(C(=O)OC)C1c1c(C)nc2sc(C)cn12 | – | – | – | 33 | – | Activity (Cavia porcellus [11]): 43%; Activity (Cavia porcellus [12]): 38%
4 | – | COC(=O)C1=C(C)NC(C)=C(C(=O)OC)C1c1c(-c2cc(OC)cc(OC)c2)nc2sccn12 | – | 860 | – | – | – | IC50 [2]: 55 nM; Activity (Cavia porcellus [13]): 40%; Activity (Cavia porcellus [14]): 89%; IC50 [15]: 265 nM; IC50 [16]: 1.45 nM; Activity (Cavia porcellus [17]): 90%; Activity (Cavia porcellus [9]): 26%; Log Ki [18]: -6.51
5 | – | COC(=O)C1=C(C)NC(C)=C(C(=O)OC)C1c1c(-c2cc(OC)c(OC)c(OC)c2)nc2sccn12 | – | – | – | 44 | – | IC50 [2]: 550 nM; Activity (Cavia porcellus [19]): 64%; Activity (Cavia porcellus [17]): 25%; Activity (Cavia porcellus [20]): 42%
6 | 1340 | COC(=O)C1=C(C)NC(C)=C(C(=O)OC)C1c1c(-c2cc(OC)c(OC)cc2[N+](=O)[O-])nc2sccn12 | – | 6970 | – | 35 | 91 | Activity (Cavia porcellus [12]): 90%
7 | 93 | COC(=O)C1=C(C)NC(C)=C(C(=O)OC)C1c1c(-c2c(OC)ccc(OC)c2[N+](=O)[O-])nc2sc(C)cn12 | – | – | – | 27 | – | Activity (Cavia porcellus [3]): 71%; Activity (Cavia porcellus [10]): 47%
8 | 310 | COC(=O)C1=C(C)NC(C)=C(C(=O)OC)C1c1c(-c2cccc(C(F)(F)F)c2)nc2sccn12 | 78 | 1900 | 27 | – | 89 | –
9 | 360 | COC(=O)C1=C(C)NC(C)=C(C(=O)OC)C1c1c(-c2cc(OC)c([N+](=O)[O-])cc2OC)nc2sc(Cl)cn12 | – | 310 | – | – | – | Activity (Cavia porcellus [22]): 19%; Activity (Cavia porcellus [23]): 58%; Activity (Cavia porcellus [17]): 90%
10 | 1960 | COC(=O)C1=C(C)NC(C)=C(C(=O)OC)C1c1c(-c2ccccc2)nc2sc(Cl)cn12 | 87 | 2140 | 22 | – | – | Activity (Cavia porcellus [9]): 58%
11 | – | COC(=O)C1=C(C)NC(C)=C(C(=O)OC)C1c1c(C(F)(F)F)nc2sc(C)cn12 | 36 | – | 28 | – | – | Activity (Cavia porcellus [20]): 46%
12 | 2240 | CCc1cn2c(C3C(C(=O)OC)=C(C)NC(C)=C3C(=O)OC)c(-c3cc(OC)ccc3OC)nc2s1 | 92 | 730 | 29 | – | 72 | –
13 | 130 | COC(=O)C1=C(C)NC(C)=C(C(=O)OC)C1c1c(C)nc2sc(Cl)cn12 | 30 | – | 24 | – | 63 | –
14 | 1240 | COC(=O)C1=C(C)NC(C)=C(C(=O)OC)C1c1c(-c2ccc(OC)cc2OC)nc2sccn12 | 55 | 5880 | – | 42 | 71 | –
15 | 180 | COC(=O)C1=C(C)NC(C)=C(C(=O)OC)C1c1c(Cl)nc2sc(Cl)cn12 | 37 | – | 34 | – | 77 | –
16 | 440 | COC(=O)C1=C(C)NC(C)=C(C(=O)OC)C1c1c(-c2cc(OC)ccc2OC)nc2sccn12 | 31 | – | – | 24 | 92 | IC50 [2]: 12400 nM; Activity (Cavia porcellus [6]): 51%

From ChEMBL document CHEMBL1142303, “Imidazo[2,1-b]thiazole system: a scaffold endowing dihydropyridines with selective cardiodepressant activity” (J Med Chem, 2008)
